# Assay results as given in ChEMBL document CHEMBL1155077, “Kinesin spindle protein (KSP) inhibitors. 9. Discovery of (2S)-4-(2,5-difluorophenyl)-n-[(3R,4S)-3-fluoro-1-methylpiperidin-4-yl]-2-(hydroxymethyl)-N-methyl-2-phenyl-2,5-dihydro-1H-pyrrole-1-carboxamide (MK-0731) for the treatment of taxane-refractory cancer” (J Med Chem, 2008).
# Assays:
# [1] = molecular target: T1, Kinesin-like protein KIF2C (Homo sapiens, UniProt Q99661); assay: Inhibition of cloned human MCAK
# T1 sequence (Q99661 whole entry): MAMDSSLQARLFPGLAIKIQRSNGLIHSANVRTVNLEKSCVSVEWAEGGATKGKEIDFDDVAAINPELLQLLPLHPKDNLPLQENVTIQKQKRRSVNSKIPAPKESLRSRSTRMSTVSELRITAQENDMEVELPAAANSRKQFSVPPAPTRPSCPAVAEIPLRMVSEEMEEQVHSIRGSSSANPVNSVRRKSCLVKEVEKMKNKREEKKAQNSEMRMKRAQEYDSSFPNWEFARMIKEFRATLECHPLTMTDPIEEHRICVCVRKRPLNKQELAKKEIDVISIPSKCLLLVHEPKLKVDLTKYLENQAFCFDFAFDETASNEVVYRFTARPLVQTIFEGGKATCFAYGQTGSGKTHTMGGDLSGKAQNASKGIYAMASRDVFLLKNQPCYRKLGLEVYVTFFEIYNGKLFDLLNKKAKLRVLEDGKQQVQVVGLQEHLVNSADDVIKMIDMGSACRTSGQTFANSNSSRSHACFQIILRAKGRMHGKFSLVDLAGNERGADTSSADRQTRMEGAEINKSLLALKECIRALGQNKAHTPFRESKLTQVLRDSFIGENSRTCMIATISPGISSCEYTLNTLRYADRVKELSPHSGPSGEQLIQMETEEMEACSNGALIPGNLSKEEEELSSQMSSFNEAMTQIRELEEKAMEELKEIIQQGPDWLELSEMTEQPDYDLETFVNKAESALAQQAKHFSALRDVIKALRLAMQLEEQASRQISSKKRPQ
# [2] = molecular target: Kinesin-like protein KIF3A (Homo sapiens, UniProt Q9Y496); assay: Inhibition of cloned human Kif3A
# Kinesin-like protein KIF3A, sequence (Q9Y496 whole entry): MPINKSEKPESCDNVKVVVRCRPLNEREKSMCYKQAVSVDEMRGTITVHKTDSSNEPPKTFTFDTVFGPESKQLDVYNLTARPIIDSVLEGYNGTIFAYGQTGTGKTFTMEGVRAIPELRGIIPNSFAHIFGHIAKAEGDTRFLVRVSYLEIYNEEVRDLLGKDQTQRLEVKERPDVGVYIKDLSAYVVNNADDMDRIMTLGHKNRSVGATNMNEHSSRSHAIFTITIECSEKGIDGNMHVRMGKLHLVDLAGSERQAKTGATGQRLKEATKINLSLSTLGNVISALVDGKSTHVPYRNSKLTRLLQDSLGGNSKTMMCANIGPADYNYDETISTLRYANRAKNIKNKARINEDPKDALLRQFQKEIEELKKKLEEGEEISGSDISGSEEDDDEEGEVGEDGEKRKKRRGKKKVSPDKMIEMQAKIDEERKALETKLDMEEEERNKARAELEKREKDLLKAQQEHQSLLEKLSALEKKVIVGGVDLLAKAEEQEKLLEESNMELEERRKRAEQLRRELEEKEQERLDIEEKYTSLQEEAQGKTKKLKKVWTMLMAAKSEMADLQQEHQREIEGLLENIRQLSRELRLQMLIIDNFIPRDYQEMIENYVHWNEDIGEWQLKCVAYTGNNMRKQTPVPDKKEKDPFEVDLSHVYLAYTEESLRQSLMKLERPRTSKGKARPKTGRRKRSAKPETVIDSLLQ
# [3] = Half life in rat at 1 mg/kg, iv; assay type: ADME, organism-based; set-up: dose 1 mg/kg, route intravenous; conditions: in vivo
# [4] = molecular target: Voltage-gated inwardly rectifying potassium channel KCNH2 (Homo sapiens, UniProt Q12809)
# Voltage-gated inwardly rectifying potassium channel KCNH2, sequence (Q12809 whole entry): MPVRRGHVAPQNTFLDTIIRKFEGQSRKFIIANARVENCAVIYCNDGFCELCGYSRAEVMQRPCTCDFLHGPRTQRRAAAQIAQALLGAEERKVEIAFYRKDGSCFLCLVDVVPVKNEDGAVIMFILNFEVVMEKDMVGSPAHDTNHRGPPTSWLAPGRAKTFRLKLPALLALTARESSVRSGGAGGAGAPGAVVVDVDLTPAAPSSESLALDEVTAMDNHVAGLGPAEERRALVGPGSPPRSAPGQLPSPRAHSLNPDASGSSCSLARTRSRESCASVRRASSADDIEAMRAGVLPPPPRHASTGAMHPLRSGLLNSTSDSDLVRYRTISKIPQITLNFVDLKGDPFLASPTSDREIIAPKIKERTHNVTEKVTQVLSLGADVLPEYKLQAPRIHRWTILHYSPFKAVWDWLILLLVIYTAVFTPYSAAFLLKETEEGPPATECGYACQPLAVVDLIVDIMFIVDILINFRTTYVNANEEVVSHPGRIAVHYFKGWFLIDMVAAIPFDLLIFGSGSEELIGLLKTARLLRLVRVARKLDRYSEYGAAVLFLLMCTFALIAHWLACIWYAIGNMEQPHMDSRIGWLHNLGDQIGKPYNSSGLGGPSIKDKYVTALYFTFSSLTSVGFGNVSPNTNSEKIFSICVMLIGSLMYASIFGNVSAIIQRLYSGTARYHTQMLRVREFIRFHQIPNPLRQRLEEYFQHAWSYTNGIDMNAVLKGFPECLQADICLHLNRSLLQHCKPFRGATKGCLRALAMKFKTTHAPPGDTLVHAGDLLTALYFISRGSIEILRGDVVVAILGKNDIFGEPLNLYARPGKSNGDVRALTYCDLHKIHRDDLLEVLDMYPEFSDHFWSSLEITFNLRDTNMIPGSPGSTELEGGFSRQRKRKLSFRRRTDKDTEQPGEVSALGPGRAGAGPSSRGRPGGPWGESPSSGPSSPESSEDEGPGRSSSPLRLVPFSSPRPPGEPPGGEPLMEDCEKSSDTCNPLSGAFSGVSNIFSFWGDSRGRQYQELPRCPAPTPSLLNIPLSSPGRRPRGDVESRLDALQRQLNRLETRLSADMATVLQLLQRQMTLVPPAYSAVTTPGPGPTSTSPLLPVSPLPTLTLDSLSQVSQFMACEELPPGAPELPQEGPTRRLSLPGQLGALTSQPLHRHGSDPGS
# [5] = Half life in rhesus monkey at 0.4 mg/kg, iv; assay type: ADME, organism-based, Macaca mulatta; set-up: dose 0.4 mg/kg, route intravenous; conditions: in vivo
# [6] = Volume of distribution at steady state in rat at 1 mg/kg, iv; assay type: ADME, organism-based; set-up: dose 1 mg/kg, route intravenous; conditions: in vivo, read-out: Vdss
# [7] = molecular target: Kinesin-like protein KIF1B (Homo sapiens, UniProt O60333); assay: Inhibition of cloned human Kif1B
# Kinesin-like protein KIF1B, sequence (O60333 whole entry): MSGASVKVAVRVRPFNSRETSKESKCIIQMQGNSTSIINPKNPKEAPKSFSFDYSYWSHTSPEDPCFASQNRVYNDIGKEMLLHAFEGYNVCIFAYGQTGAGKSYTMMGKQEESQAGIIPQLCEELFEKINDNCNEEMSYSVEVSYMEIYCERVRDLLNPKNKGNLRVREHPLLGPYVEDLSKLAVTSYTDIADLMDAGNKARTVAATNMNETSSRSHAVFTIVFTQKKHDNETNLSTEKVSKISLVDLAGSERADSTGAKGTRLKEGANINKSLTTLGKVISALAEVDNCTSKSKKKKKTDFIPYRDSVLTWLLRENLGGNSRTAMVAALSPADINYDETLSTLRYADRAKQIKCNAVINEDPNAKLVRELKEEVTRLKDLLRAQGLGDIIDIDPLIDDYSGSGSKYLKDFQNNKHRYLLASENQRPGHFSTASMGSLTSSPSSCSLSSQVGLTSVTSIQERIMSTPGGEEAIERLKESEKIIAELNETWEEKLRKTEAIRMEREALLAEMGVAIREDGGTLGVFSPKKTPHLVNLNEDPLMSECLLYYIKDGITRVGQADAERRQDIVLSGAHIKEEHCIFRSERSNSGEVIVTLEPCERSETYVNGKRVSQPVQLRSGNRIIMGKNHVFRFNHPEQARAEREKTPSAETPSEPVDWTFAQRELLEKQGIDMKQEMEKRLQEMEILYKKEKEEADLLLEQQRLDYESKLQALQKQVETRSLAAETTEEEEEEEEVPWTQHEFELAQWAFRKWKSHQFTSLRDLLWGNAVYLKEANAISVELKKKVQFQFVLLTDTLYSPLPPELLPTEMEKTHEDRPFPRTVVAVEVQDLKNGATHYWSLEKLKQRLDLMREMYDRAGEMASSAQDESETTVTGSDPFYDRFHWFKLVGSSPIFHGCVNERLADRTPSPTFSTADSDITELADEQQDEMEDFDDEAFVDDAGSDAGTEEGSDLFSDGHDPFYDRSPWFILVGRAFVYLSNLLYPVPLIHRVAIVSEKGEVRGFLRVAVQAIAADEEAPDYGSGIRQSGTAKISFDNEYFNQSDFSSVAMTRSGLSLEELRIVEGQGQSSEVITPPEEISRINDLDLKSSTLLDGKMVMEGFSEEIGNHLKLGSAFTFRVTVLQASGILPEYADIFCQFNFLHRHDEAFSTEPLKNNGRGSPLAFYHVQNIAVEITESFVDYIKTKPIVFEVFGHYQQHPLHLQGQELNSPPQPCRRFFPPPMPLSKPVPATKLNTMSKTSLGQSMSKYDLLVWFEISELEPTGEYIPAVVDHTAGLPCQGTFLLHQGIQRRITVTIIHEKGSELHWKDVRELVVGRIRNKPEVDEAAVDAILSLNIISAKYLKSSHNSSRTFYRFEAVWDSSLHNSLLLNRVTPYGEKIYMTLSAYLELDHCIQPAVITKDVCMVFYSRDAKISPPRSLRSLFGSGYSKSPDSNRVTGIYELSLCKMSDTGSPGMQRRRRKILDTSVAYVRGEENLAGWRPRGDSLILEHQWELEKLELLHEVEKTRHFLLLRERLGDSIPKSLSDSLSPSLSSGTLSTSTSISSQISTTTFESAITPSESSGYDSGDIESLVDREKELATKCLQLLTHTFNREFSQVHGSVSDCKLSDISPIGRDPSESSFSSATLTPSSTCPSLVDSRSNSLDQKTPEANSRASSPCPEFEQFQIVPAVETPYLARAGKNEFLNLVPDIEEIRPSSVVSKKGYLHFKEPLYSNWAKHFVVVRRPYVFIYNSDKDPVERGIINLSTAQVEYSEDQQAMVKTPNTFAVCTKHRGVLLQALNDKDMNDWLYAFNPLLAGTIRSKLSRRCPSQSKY
# Mus musculus = organism: Mus musculus; assay: Toxicity in naive mouse assessed as neutopenia after 6 days; assay type: organism-based; conditions: in vivo, 144 h
# Summary of the method: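 Naive mice dosed under protocols varying dose, vehicle and frequency, with survival as the end point; peripheral blood counts, including neutrophils, followed after dosing.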
# [8] = Volume of distribution at steady state in rhesus monkey at 0.4 mg/kg, iv; assay type: ADME, organism-based, Macaca mulatta; set-up: dose 0.4 mg/kg, route intravenous; conditions: in vivo, read-out: Vdss
# A2780 = assay: Induction of mitotic arrest in human A2780 cells […] clr:NU/NU-nuBR mouse assessed as minimum plasma concentration required to induce maximum mitotic arrest after 22 hrs; assay type: functional
# Kinesin-1 heavy chain = molecular target: T2, Kinesin-1 heavy chain (Homo sapiens, UniProt P33176); assay: Inhibition of cloned human uKHC
# T2 sequence (P33176 whole entry): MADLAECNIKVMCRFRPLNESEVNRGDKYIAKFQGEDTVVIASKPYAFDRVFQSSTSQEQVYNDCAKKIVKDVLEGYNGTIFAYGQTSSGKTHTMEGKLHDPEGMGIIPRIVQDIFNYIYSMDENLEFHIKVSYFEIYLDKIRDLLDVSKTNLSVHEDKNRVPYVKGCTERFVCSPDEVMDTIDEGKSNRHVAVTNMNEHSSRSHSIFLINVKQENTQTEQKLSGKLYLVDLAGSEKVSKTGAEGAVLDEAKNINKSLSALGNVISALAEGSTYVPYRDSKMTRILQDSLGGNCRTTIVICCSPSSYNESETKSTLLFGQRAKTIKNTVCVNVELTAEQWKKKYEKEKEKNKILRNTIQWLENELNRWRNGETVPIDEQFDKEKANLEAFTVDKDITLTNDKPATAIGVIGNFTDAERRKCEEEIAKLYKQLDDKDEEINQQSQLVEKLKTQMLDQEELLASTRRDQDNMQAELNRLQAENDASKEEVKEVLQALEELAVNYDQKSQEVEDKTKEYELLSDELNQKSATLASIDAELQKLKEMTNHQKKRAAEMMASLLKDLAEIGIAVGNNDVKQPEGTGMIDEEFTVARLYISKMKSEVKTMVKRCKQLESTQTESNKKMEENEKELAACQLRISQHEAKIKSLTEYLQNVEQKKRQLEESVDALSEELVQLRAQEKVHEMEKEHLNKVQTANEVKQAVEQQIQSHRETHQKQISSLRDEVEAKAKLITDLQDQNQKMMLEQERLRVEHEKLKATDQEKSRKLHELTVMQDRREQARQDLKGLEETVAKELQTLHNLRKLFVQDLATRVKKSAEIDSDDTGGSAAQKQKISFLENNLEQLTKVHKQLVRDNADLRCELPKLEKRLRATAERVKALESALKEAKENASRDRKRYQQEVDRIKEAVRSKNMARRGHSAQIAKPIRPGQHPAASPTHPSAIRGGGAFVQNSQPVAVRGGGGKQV
compound,measurement,setting,value
CN1CC[C@H](N(C)C(=O)N2CC(c3cc(F)ccc3F)=C[C@@]2(CO)c2ccccc2)[C@H](F)C1,IC50,[1],> 50 µM
same,IC50,[2],> 50 µM
same,half-life,[3],1 h
same,IC50,[4],20.5 µM
same,half-life,[5],1 h
same,Vd,[6],3 L/kg
same,IC50,[7],> 50 µM
same,Activity,Mus musculus,Toxic
same,Vd,[8],2.3 L/kg
same,EC90,A2780,0.094 µM
same,IC50,Kinesin-1 heavy chain,> 50 µM
